Results taken from ChEMBL document CHEMBL4680176, “Identification of DOT1L inhibitors by structure-based virtual screening adapted from a nucleoside-focused library” (Eur J Med Chem, 2020).
Activity calls are given as the source filed them. No cut-off for these calls is given here.

Tests used:
[1] = target: T1, Histone-lysine N-methyltransferase, H3 lysine-79 specific (Homo sapiens, UniProt Q8TEK3); assay: Inhibition of recombinant human N-terminal GST-tagged DOT1L (1 to 420 residues) expressed in Escherichia coli BL21 (DE3) using histone as substrate incubated for 1 hr by MTase-glo based luminescence assay
Target sequence in this assay (Q8TEK3 whole entry, the tested form may be a part): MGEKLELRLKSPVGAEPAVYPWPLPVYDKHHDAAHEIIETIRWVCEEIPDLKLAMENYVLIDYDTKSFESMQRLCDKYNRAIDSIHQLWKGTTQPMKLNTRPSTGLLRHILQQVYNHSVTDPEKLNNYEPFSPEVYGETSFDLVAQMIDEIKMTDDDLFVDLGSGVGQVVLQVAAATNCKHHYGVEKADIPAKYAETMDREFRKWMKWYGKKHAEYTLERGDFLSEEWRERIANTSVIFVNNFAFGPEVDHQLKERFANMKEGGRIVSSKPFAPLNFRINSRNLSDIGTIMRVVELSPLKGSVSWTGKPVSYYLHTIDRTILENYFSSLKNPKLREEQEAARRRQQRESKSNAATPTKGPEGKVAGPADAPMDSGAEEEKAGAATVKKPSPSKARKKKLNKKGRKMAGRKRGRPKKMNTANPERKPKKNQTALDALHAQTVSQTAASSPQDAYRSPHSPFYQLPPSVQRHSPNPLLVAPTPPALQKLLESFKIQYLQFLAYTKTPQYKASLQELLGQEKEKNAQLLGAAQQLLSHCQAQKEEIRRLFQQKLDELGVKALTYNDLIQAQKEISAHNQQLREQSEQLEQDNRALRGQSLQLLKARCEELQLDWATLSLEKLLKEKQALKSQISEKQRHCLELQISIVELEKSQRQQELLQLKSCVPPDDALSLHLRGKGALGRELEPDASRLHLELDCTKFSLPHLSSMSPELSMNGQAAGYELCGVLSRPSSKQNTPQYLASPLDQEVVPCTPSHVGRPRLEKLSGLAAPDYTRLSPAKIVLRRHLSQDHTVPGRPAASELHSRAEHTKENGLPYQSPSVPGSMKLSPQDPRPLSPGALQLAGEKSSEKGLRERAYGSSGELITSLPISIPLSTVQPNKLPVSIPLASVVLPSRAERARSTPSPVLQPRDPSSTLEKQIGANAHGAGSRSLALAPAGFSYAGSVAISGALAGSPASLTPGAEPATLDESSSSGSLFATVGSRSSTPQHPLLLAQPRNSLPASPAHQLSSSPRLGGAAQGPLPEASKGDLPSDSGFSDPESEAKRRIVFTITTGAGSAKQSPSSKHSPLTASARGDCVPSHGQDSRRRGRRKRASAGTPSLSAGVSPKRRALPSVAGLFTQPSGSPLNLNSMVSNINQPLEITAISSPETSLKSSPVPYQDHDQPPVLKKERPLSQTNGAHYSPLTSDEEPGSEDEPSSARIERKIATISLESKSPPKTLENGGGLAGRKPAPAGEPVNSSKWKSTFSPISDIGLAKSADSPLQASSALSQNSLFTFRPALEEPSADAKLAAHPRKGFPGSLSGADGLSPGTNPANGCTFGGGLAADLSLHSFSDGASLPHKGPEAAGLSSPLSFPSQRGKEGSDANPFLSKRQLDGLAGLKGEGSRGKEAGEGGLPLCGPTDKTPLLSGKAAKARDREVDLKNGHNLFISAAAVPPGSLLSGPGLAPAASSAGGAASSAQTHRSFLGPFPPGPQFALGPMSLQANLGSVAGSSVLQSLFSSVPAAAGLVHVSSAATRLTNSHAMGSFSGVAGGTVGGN

[2] = target: Protein arginine N-methyltransferase 3 (Homo sapiens, UniProt O60678); assay: Inhibition of recombinant human PRMT3 using histone H4 as substrate by hotspot assay
[3] = target: Protein arginine N-methyltransferase 5 (Homo sapiens, UniProt O14744); assay: Inhibition of recombinant human PRMT5 using histone H2A as substrate by hotspot assay
[4] = target: T2, Protein arginine N-methyltransferase 7 (Homo sapiens, UniProt Q9NVM4); assay: Inhibition of recombinant human PRMT7 using GST-GAR as substrate by hotspot assay
T2 sequence (Q9NVM4 whole entry): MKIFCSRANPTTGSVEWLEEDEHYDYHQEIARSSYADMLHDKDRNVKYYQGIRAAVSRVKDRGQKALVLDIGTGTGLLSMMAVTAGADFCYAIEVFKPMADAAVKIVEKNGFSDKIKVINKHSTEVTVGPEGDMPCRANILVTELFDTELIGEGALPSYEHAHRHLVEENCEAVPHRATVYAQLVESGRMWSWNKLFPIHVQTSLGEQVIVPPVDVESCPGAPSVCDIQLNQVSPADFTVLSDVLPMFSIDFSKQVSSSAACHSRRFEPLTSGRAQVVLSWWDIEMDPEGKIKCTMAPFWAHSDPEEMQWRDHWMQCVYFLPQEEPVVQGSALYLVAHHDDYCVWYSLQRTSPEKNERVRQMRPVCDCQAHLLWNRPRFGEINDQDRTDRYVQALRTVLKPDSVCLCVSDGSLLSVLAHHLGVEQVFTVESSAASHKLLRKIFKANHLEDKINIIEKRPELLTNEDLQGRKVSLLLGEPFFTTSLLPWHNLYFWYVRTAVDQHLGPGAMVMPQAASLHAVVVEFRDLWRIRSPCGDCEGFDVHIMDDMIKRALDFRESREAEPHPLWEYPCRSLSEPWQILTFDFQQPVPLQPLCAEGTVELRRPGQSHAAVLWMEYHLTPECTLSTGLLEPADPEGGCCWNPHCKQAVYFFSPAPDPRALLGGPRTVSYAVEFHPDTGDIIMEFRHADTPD

[5] = target: Protein arginine N-methyltransferase 8 (Homo sapiens, UniProt Q9NR22); assay: Inhibition of recombinant human PRMT8 using histone H4 as substrate by hotspot assay
[6] = target: DNA (cytosine-5)-methyltransferase 1 (Homo sapiens, UniProt P26358); assay: Inhibition of recombinant human DNMT1 using poly(dl-dC) as substrate by hotspot assay
[7] = target: Histone-lysine N-methyltransferase EZH2 (Homo sapiens, UniProt Q15910); assay: Inhibition of recombinant human EZH2 using core histone as substrate by hotspot assay
[8] = target: T3, Histone-lysine N-methyltransferase SETD7 (Homo sapiens, UniProt Q8WTS6); assay: Inhibition of recombinant human SET7/9 using core histone as substrate by hotspot assay
T3 sequence (Q8WTS6 whole entry): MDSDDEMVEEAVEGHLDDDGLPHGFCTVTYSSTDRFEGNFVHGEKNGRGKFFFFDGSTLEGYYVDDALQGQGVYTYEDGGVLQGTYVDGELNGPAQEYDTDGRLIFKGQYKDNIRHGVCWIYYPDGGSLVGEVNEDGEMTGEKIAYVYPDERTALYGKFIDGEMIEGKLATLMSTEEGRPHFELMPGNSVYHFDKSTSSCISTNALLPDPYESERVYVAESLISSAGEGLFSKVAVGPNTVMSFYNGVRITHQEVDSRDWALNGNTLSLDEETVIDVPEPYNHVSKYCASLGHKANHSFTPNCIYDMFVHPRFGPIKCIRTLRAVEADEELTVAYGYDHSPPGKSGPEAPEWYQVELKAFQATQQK

[9] = target: T4, Histone-lysine N-methyltransferase EHMT2 (Homo sapiens, UniProt Q96KQ7); assay: Inhibition of recombinant human G9a using histone H3 (1 to 21) as substrate by hotspot assay
T4 sequence (Q96KQ7 whole entry): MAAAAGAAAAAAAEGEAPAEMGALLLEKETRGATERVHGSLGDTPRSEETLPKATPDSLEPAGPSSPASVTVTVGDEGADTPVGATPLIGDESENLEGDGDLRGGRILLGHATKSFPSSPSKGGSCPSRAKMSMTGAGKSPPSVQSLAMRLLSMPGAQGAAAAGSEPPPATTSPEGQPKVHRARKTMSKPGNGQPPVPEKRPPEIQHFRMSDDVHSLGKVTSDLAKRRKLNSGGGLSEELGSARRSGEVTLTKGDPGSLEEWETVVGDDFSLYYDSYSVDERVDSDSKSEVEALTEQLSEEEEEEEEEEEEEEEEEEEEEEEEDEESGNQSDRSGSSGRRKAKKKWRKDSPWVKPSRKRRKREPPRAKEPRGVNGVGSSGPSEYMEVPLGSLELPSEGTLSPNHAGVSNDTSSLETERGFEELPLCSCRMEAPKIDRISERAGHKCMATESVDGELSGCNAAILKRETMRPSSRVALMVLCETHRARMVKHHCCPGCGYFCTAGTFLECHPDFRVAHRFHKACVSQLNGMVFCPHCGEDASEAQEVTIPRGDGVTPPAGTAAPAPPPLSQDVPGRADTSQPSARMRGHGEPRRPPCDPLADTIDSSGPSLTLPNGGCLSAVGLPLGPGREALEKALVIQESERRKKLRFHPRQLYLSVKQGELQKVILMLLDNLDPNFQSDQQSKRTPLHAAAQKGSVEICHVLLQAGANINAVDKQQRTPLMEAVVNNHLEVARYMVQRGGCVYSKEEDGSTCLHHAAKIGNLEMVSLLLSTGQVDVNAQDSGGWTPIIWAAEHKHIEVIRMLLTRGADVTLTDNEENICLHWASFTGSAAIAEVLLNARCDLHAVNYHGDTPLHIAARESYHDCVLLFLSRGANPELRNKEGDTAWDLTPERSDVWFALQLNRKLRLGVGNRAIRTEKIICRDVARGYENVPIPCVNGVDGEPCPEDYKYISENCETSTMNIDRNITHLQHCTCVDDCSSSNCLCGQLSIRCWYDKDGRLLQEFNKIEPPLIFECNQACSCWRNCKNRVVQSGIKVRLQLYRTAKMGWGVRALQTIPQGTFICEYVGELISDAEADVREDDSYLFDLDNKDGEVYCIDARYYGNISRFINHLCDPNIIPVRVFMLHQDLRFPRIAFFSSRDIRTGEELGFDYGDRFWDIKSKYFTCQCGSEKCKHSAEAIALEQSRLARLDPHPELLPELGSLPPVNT

Bone marrow cell = assay: Induction of cell differentiation in mouse bone marrow cells transformed with MLL-AF9 assessed as change in morphology at 3 uM incubated for 6 days by Wright-Giemsa staining based inverted microscopy; assay type: functional; conditions: time 6.0 day
In short: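 Cells taken on day 6 of the proliferation culture (MLL-AF9 murine line, IMDM + 15% FBS + IL-3, re-dosed at each split, 0.3% DMSO). Cytospun onto slides, Wright-Giemsa stained, and imaged under bright field on an inverted microscope to assess morphology.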

[10] = target: T5, Histone H3 methyltransferase DOT1 variant d (Mus musculus) (UniProt Q679P4); assay: Inhibition of DOT1L in mouse bone marrow cell transformed with MLL-AF9 cells assessed as reduction in H3K79 methylation at 100 uM measured upto 9 days by Western blot analysis; assay type: cell-based; conditions: time day <=9, TDE = time-dependent effect
T5 sequence (whole entry): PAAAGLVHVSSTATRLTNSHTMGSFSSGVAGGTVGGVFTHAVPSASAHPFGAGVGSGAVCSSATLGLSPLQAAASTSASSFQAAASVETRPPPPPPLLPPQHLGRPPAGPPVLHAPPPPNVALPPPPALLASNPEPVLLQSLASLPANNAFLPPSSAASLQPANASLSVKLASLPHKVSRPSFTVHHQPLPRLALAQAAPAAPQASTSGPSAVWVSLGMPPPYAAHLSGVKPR

[11] = target: T5, Histone H3 methyltransferase DOT1 variant d (Mus musculus); assay: Inhibition of DOT1L in mouse bone marrow cell transformed with MLL-AF9 cells assessed as reduction in H3K36 methylation at 100 uM measured upto 9 days by Western blot analysis; assay type: cell-based; conditions: time day <=9
[12] = target: T5, Histone H3 methyltransferase DOT1 variant d (Mus musculus); assay: Inhibition of DOT1L in mouse bone marrow cell transformed with MLL-AF9 cells assessed as reduction in H3K27 methylation at 100 uM measured upto 9 days by Western blot analysis; assay type: cell-based; conditions: time day <=9
[13] = target: T1, Histone-lysine N-methyltransferase, H3 lysine-79 specific; assay: Inhibition of recombinant human N-terminal GST-tagged DOT1L (1 to 420 residues) expressed in Escherichia coli BL21 (DE3) using nucleosome as substrate incubated for 1 hr in presence of [3H]-SAM by liquid scintillation counting method
In short: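 GST-tagged DOT1L catalytic domain (1-420), expressed in E. coli BL21(DE3) and Ni-affinity purified, used at 125 nM. Compound added before SAM start; 1 hr at room temperature. Product captured on P81 filters, NaHCO3-washed, and counted by scintillation.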
Target sequence in this assay (Q8TEK3 whole entry, the tested form may be a part): as the sequence (Q8TEK3 whole entry, the tested form may be a part) above

[14] = target: T1, Histone-lysine N-methyltransferase, H3 lysine-79 specific; assay: Binding affinity to recombinant human N-terminal GST-tagged DOT1L (1 to 420 residues) expressed in Escherichia coli BL21 (DE3) assessed as increase in melting temperature at 100 uM incubated for 1 min by 1,8-ANS probe based thermal shift assay
Target sequence in this assay (Q8TEK3 whole entry, looked up, the tested form may be a part): as the sequence (Q8TEK3 whole entry, the tested form may be a part) above

Chain of Histone-lysine N-methyltransferase EZH2 (Q15910 whole entry): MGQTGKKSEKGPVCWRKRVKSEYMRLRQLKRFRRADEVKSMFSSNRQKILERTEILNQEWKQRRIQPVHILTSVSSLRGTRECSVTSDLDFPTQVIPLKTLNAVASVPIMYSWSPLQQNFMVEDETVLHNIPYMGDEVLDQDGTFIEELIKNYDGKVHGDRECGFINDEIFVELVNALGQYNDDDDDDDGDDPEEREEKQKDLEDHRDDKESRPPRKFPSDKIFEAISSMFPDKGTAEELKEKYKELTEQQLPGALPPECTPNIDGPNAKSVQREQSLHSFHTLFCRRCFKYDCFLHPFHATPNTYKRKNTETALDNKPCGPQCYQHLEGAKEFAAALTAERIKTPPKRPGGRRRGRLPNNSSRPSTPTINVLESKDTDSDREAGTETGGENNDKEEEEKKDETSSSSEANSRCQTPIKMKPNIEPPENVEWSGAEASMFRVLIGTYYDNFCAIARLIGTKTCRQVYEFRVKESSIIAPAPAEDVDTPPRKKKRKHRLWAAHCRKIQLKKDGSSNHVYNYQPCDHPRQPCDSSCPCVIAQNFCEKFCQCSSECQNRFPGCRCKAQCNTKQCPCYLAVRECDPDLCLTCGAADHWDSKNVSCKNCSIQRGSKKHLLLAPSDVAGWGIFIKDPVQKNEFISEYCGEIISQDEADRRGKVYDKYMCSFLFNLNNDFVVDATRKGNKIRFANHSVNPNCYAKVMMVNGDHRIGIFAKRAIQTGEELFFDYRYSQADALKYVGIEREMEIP
Chain of Protein arginine N-methyltransferase 5 (O14744 whole entry): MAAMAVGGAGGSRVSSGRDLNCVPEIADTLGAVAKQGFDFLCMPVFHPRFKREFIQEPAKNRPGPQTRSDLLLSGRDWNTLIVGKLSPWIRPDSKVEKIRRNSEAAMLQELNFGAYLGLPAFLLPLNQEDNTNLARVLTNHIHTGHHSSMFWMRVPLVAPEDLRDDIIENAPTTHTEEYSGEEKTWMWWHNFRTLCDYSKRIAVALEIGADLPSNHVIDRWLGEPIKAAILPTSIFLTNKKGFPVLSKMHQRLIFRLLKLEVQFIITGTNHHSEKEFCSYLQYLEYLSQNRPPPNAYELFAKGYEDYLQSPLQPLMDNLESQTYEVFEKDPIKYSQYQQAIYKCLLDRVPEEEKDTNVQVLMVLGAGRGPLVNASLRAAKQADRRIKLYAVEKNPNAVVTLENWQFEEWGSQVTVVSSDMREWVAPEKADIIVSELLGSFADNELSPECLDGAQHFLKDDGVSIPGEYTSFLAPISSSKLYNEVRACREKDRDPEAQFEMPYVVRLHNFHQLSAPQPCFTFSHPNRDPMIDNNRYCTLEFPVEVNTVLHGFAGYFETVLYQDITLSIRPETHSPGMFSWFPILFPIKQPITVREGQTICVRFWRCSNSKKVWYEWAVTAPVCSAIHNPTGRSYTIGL
Chain of DNA (cytosine-5)-methyltransferase 1 (P26358 whole entry): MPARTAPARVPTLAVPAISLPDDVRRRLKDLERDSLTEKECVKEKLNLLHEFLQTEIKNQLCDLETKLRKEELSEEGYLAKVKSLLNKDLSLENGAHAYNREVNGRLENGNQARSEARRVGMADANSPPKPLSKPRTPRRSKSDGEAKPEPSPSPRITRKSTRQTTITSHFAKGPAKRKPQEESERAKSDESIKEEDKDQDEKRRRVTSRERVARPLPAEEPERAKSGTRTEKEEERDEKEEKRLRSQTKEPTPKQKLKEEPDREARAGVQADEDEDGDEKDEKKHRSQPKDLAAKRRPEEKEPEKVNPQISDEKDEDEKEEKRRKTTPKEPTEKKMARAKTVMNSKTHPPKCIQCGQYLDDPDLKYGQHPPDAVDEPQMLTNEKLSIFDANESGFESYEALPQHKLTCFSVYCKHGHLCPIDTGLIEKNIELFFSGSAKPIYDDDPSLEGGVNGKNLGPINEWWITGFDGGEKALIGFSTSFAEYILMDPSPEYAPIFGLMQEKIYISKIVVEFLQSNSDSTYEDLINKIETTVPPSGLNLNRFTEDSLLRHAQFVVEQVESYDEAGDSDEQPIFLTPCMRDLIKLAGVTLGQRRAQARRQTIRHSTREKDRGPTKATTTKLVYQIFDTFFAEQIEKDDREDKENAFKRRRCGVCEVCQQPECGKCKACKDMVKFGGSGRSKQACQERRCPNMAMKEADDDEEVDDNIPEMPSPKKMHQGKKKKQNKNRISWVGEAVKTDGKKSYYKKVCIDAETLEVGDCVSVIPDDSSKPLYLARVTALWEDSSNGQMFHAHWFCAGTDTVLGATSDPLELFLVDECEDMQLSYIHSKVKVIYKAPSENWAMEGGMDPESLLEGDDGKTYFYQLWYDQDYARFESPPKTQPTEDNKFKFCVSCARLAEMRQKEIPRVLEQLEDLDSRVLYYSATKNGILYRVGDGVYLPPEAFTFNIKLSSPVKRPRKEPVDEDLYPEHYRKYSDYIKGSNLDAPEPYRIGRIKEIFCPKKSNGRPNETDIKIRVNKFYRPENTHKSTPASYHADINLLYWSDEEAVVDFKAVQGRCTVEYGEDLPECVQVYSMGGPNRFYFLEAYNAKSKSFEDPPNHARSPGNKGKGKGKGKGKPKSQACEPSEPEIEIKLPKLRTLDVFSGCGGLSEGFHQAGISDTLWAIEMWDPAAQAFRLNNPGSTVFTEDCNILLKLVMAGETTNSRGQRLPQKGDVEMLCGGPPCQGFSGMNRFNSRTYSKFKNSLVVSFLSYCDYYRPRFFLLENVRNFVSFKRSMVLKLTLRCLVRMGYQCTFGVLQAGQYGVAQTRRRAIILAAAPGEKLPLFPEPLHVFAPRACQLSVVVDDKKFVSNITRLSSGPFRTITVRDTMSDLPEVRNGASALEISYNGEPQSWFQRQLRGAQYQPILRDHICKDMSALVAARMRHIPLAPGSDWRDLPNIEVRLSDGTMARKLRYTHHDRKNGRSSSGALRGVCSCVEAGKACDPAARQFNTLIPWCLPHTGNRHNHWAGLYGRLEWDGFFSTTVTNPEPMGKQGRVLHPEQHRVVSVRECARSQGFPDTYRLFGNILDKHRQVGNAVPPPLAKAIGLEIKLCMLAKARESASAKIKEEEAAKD
Chain of Protein arginine N-methyltransferase 8 (Q9NR22 whole entry): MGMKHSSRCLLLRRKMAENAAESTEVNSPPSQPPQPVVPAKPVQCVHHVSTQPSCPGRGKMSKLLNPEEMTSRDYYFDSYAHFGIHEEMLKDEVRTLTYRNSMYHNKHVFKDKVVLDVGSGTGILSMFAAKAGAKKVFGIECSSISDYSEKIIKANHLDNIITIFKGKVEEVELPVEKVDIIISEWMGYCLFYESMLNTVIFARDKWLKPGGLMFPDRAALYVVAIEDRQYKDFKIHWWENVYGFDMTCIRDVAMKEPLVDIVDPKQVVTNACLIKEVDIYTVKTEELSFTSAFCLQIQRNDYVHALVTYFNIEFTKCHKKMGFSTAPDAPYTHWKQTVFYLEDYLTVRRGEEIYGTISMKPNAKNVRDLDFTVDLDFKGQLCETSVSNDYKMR

`Cc1ccc(NC(=O)c2ncn(CC(=O)NCc3ccc4c(N)nccc4c3)n2)cc1C` was tested, and the IC50 [1] was 69.2 µM, the IC50 [2] was “Not Active” and the IC50 [3] was “Not Active”. It also gave an IC50 ([4]; read-out: IC50) of 69.4 µM and an IC50 [5] of 216 µM.
With `Cc1ccc(NC(=O)c2ncn(CC(=O)NCCn3ccc4c(N)ncnc43)n2)cc1C` the IC50 ([6]; read-out: IC50) was greater than 250 µM, the IC50 [1] was 10.9 µM and the IC50 [7] was “Not Active”. For the same compound, the IC50 [2] was “Not Active”, the IC50 [3] was “Not Active” and the IC50 [8] was “Not Active”. For the same compound, the IC50 [9] was “Not Active”.
`CC(C)(C)c1ccc(NC(=O)c2ncn(CC(=O)NCc3ccc4[nH]ncc4c3)n2)cc1` was tested, and the IC50 [6] was “Not Active”, the IC50 [1] was 22.4 µM and the IC50 ([7]; read-out: IC50) was greater than 250 µM. The IC50 [2] was “Not Active”, the IC50 [3] was “Not Active” and the IC50 [8] was “Not Active”. For the same compound, the IC50 ([9]; read-out: IC50) was greater than 250 µM.
In the case of `CC(C)(C)c1ccc(NC(=O)c2ncn(CC(=O)NCc3ccc4c(N)nccc4c3)n2)cc1`, the IC50 [6] is reported as “Not Active”, the IC50 [1] is reported as 19.5 µM and the IC50 [7] is reported as “Not Active”. The IC50 ([2]; read-out: IC50) was 25.3 µM, the IC50 ([3]; read-out: IC50) was 113 µM and the IC50 ([4]; read-out: IC50) was 61.5 µM. For the same compound, the IC50 ([8]; read-out: IC50) was 79.8 µM, the IC50 ([9]; read-out: IC50) was 61.4 µM and the IC50 [5] was 53.6 µM.
With `Nc1nccc2cc(CNC(=O)Cn3cnc(C(=O)NC4CCCCC4)n3)ccc12` the IC50 [1] was greater than 100 µM, the IC50 [2] was “Not Active” and the IC50 [3] was “Not Active”. The IC50 [4] was “Not Active” and the IC50 [5] was 94.9 µM.
With `CC(C)N(CCCNC(=O)Nc1ccc(C(C)(C)C)cc1)C[C@H]1O[C@@H](n2ccc3c(N)ncnc32)[C@H](O)[C@@H]1O` the Activity (Bone marrow cell) was “Active”.
`Nc1ncnc2c1ncn2[C@@H]1O[C@H](CNCc2ccc(OCC(=O)Nc3ccccn3)cc2)[C@@H](O)[C@H]1O` was tested, and the inhibition [10] was “Tde”, the inhibition [11] was “inactive” and the inhibition [12] was “inactive”. For the same compound, the IC50 [13] was 54.9 µM and the Activity [14] was “Active”.
